Assay outcomes from PubChem BioAssay.
Diaph inh CS: diaphorase inhibitors and chemical oxidizers, primary screen, counter-screen for diaphorase-coupled primary assays, biochemical, uHTS, resorufin fluorescence. diaphorase resazurin-to-resorufin fluorescence, NADH, 16 min; bacterial (C. kluyveri) enzyme, not human. inhibition, % at 20 µM. actives 0.69% (n = 190,000). AID 1217, 2008;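 active = primary screen inhibition at 20 µM above a set limit, cut at about 50% in these data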;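 also: plate controls were DMSO with full reaction for no effect and wells lacking NADH for full effect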
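System: Diaphorase enzyme from Clostridium kluyveri | Amount: Enzyme working solution with 0.14 U/mL diaphorase | Benchmarks: No-NADH positive control and DMSO neutral control | Signal: Fluorescence of resorufin formed from resazurin, Ex 544/Em 590 nm | Schedule: 16-min room-temperature incubation before reading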
L major viab: Leishmania major promastigote growth inhibition, primary screen; Leishmania major promastigotes, resazurin fluorescence viability; inhibition, % at 10 µM; actives 9% (n = 200,000); AID 1063, 2008;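 also: promastigotes grown with compound for 44 hours at 28 °C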
Diaphorase act: compounds boosting diaphorase resazurin reduction – biochemical, uHTS, resorufin fluorescence, counter-screen for diaphorase-coupled primary assays, primary screen; Diaphorase/resazurin coupled assay, 16 min; active compounds read high; 1 = vehicle wells, 0 = NADH-free wells; activation factor at 20 µM; actives 0.005% (n = 190,000); AID 1229, 2008;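 active = diaphorase activity raised at least twofold by the compound at 20 µM; inactive = activation factor below 2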
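System – purified diaphorase enzyme from Clostridium kluyveri · Input – enzyme 0.07 U/mL final · Also added – final NADH 0.114 mM, resazurin 0.1 mM · Measured by – fluorescence of resorufin, 544 nm excitation, 590 nm emission · Timing – 16 min enzyme reaction, ambient temperature · Measure – resorufin increase flagging diaphorase activators or reducers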
G6PDH counter: L. mesenteroides G6PDH inhibitors, counter-screen for G6PDH-coupled screening assays, biochemical, Leuconostoc mesenteroides enzyme; actives 0.12% (n = 200,000); glucose-6-phosphate dehydrogenase [Leuconostoc mesenteroides]; inhibition, % at 5 µM; AID 1020, 2008; Purified L. mesenteroides G6PDH, diaphorase/resazurin coupled fluorescence, 45 min
WT yeast gro inh: growth inhibition of WT strain, primary screen, mitochondrial fusion inhibitor project, WT and mutant strains, chemical genetic | inhibition, % at 10 µM | mitochondrial fusion phenotypic screen | actives 2.1% (n = 190,000) | AID 1362, 2008; in the data active = inhibition above about 58%; tested in S. cerevisiae
* hit, by the source's call; . = no result given. This is a sample that favours compounds with a hit; in the whole collection about 11% have one here. Rule as the data show it, unless noted: active = inhibition above about 50%; inactive = the rest.

SMILES | Diaph inh CS | L major viab | Diaphorase act | G6PDH counter | WT yeast gro inh
CCn1c(SCC(=O)NNC(=O)c2ccc(OC)cc2)nnc1-c1cccnc1 | -4 | -6 | 1 | 9 | -20
Cc1ccc(S(=O)(=O)C2(C(=O)N3CCN(C4CCCCC4)CC3)CC2)cc1 | -7 | 76* | 1.1 | 4 | -11
Cn1c(=O)oc2cc(S(=O)(=O)Nc3ccc4c(c3)OCO4)ccc21 | 35 | 66* | 0.7 | 8 | -1
COc1ccc2c(c1)CCc1c(C(=O)NCCCn3ccnc3)noc1-2 | 12 | 100* | 0.9 | 4 | -2
O=C1NC(=S)S/C1=C/c1ccc(N2CCOCC2)o1 | 24 | -6 | 0.8 | 12 | 23
COCCN(C(=O)Cc1cccs1)C(C(=O)NCc1ccc(OC)cc1)c1ccc(C(C)C)cc1 (configuration not stated) | 23 | 28 | 0.8 | -7 | 61*
Cc1[nH]c2ccc(F)cc2c1CCN(Cc1ccncc1)C(=S)Nc1ccccc1 | 14 | 74* | 0.9 | -4 | -39
O=C(CN(C(=O)c1cccc([N+](=O)[O-])c1)C1CCCCC1)Nc1ccc(Cl)c([N+](=O)[O-])c1 | 21 | 70* | 0.8 | -1 | 1
CCOC(=O)C1CCCN(CCC(=O)Nc2ccc(C)c(C)c2)C1 (configuration not stated) | 1 | 31 | 1 | 4 | 4
O=C(/C=C/c1cccc([N+](=O)[O-])c1)NCCSCc1ccc(Cl)cc1 | 8 | 0 | 0.9 | 6 | 31
COc1ccccc1N1CCN(c2ncc(C(=O)N3CCN(c4cccc(Cl)c4)CC3)c3ccccc23)CC1 | 12 | 62* | 0.9 | 7 | 59*
O=C(O)CCc1ccc(-c2ccc(F)cc2)n1Cc1ccco1 | 10 | 5 | 0.9 | 8 | 63*
N#Cc1c(N2CCCCC2)nc(N2CCCCC2)c2c1CCN(Cc1ccccc1)C2 | 12 | 100* | 0.9 | -52 | 11
CCCCCCCCCc1nc2sc3c(c2c(=O)n1NC(=O)c1ccc([N+](=O)[O-])cc1)CC(C)(C)OC3 | 21 | -4 | 0.8 | 13 | 64*
Nc1ncnc(Oc2cccc3cccnc23)c1[N+](=O)[O-] | 8 | 96* | 0.9 | 6 | -5
Cc1ccccc1Cn1ccc(=NCc2ccccc2)cc1 | 10 | 100* | 0.9 | -2 | 13
COc1ccc(C2CC(c3ccccc3)=NN2C(=O)c2cccs2)cc1 (configuration not stated) | 19 | -2 | 0.8 | 6 | 78*
CCCCCCCCNC(=S)NCCN1CCCCC1 | 8 | 97* | 0.9 | 5 | 42
Cc1cc(C)cc(N=Cc2[nH]c3ccc(Br)c(Cl)c3c2O)c1 | 24 | -1 | 0.8 | -15 | 5
CC(C)NC(=O)CSc1c2c(nc3ccccc13)CCCC2 | 2 | 12 | 1 | 1 | -4
Cc1nc(-c2ccccc2)cs1 | -8 | -9 | 1.1 | 5 | -7
O=S(=O)(c1cccs1)N1CCN(CC(O)COC2CCCc3ccccc32)CC1 (configuration not stated) | 8 | 15 | 0.9 | 11 | 4
CCOC(=O)C1CCN(CCC(=O)Nc2ccc(C)c(C)c2)CC1 | 4 | 88* | 1 | 4 | -11
CCOC(=O)C1(Cc2ccccc2C(F)(F)F)CCN(C(C)CCn2cccn2)CC1 (configuration not stated) | . | 49 | . | 11 | 8
O=C1/C(=C/c2cccnc2)Sc2ccccc21 | 13 | 83* | 0.9 | -2 | 4
SMILES | Diaph inh CS | L major viab | Diaphorase act | G6PDH counter | WT yeast gro inh
O=C(c1ccc2c(c1)OCO2)N(Cc1ccco1)C1(C(=O)NC2CCCCC2)CCCCC1 | 0 | 31 | 1 | 0 | 59*
CCCC(=O)Nc1nc(C)c(-c2csc(Nc3cc(OC)ccc3OC)n2)s1 | 34 | 47 | 0.7 | 6 | 49
O=C(Nc1ccc(Oc2ccc(NC(=O)c3ccco3)c(NC(=O)c3ccco3)c2)cc1)c1ccco1 | 23 | 98* | 0.8 | -43 | 7
Cc1ccc(S(=O)(=O)N=S(CCO)CCO)cc1 | 6 | -8 | 0.9 | 0 | -8
c1ccc(N/N=C(\Cc2nc3ccccc3[nH]2)c2ccccc2)cc1 | 10 | 9 | 0.9 | 4 | 72*
NC(=O)CCn1ccc2ccccc21 | 8 | -6 | 0.9 | 2 | -8
O=C1OCCC1Sc1nc2cc(Cl)ccc2s1 (configuration not stated) | 8 | -5 | 0.9 | 6 | 14
CC(=O)Nc1cc(OC(C)=O)c2nonc2c1OC(C)=O | 76* | 101* | 0.2 | 59* | .
COc1ccc(C(=O)/C=C/c2ccc(OC3CSC3)cc2)cc1OC | 18 | 12 | 0.8 | -9 | 26
CCOc1ccc2nc(N/C(N)=N/C(=S)Nc3cccc(C)c3)nc(C)c2c1 | 5 | 60* | 1 | 1 | 16
Cc1onc(-c2ccccc2)c1C(=O)Nc1cc(C(F)(F)F)ccc1N1CCOCC1 | 38 | 24 | 0.6 | 7 | 7
CCOc1cc(C2Nc3ccccc3C(=O)N2c2ccccc2OC)ccc1O (configuration not stated) | 11 | 8 | 0.9 | 5 | 74*
CCOC(=O)C(O)(CC(=O)c1ccc(OC)cc1)C(F)(F)F (configuration not stated) | -2 | -3 | 1 | 6 | 7
CCS(=O)(=O)N1Cc2ccccc2CC1C(=O)Nc1nc2c(C)cccc2s1 (configuration not stated) | 9 | 55* | 0.9 | 10 | 39
CC(C)N(C(=O)COC(=O)[C@H](C)NC(N)=O)c1ccccc1 | 2 | -3 | 1 | 6 | 7
COc1ccc2c(c1)-c1nc(/N=C/c3cccc(OC)c3O)sc1CC2 | 0 | 61* | 1 | -2 | 9
COc1ccc(C2c3sc(=O)[nH]c3SC3C4CCC(C4)C23)cc1 (configuration not stated) | 24 | 19 | 0.8 | -17 | 65*
COc1cc(C)c(Br)cc1S(=O)(=O)NCCCN1CCOCC1 | -4 | 75* | 1 | 8 | 13
